TAG inh: reduces triacylglycerol accumulation in H9c2 cells | inhibition, % at 12.5 µM | hit rate 0.66% among 230,000 | Nile Red lipid (TAG) fluorescence; cells loaded with 200 µM oleic acid | AID 651582;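 active means pattern-corrected inhibition of lipid staining of at least 50% with the nuclear-stain viability signal not falling by more than 50%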;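 further: 0% = DMSO wells and 100% = triacsin C control wells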
aDG glyco act: alpha-DG glycosylation activation. Pro5-aDG cells, alpha-DG glycosylation AlphaScreen (IIH6); 0% Pro5, 100% B10-LARGE cell signal. activation, % at 10 µM. hit rate 0.22% among 360,000;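 active means activation of at least 8% versus controls, or a plate z-score of at least 8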;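 further: Pro5 are CHO cells carrying HIG-tagged alpha-DG that lacks glycosylation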
NTR1 ag: activates human neurotensin receptor 1; P30989; NTR1-U2OS beta-arrestin-GFP spot imaging, agonist mode; activation, % at 20 µM; hit rate 0.17% among 330,000; AID 493036;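 active means activation at or above 40% of the spot to cytoplasm intensity ratio, with at least 20 cells analyzed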;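 further: 0% = DMSO without peptide and 100% = 100 nM NTR1 peptide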
Target sequence (P30989 whole entry, looked up): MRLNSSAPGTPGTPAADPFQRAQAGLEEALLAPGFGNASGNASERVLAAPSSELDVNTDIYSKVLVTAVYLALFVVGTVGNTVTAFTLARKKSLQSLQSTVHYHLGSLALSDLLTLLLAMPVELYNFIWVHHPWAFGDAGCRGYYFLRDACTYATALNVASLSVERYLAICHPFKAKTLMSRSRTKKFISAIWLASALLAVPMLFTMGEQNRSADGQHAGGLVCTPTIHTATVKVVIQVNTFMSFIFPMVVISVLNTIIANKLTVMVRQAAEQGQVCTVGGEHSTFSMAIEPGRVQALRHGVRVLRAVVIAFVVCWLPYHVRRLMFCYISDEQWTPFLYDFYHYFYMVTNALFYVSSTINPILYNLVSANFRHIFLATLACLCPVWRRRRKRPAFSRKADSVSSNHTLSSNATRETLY
TbMetRS inhib: blocks T. brucei methionyl-tRNA synthetase activity | purified T. brucei MetRS, ATP depletion, Kinase-Glo luminescence | inhibition, % at 11.9 µM | hit rate 0.4% among 360,000;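 active means inhibition above a per-plate cutoff of the control wells' mean inhibition plus 3 SD, cut at about 5.5% in these data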;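 further: 0% = DMSO wells median and 100% = median of wells with control inhibitor compound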
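Assay system: T. brucei methionyl-tRNA synthetase, purified | Medium: HEPES buffer with MgCl2, KCl, DTT, spermine, BSA, pyrophosphatase | Compound: 11.9 µM single point | Incubation: 15 min enzyme-compound preincubation, 2 h reaction, 10 min detection, 25 °C | Measured by: Kinase-Glo luciferase luminescence reporting remaining unconsumed ATP | Measure: % inhibition normalized to control-well medians | Replication: Singlicate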
MC4R barr agon: agonists of human melanocortin 4 receptor (MC4R) beta-arrestin; P32245; U2OS MC4R beta-arrestin complementation, luminescence; percent of melanotan II response, DMSO zero; activation, % at 8.9 µM; hit rate 0.98% among 360,000; AID 540308;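 active means activation above a per-plate cutoff, the mean activation of sample wells on that plate plus 3 SD, cut at about 8% in these data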
MC4R antag cAMP: blocks human MC4R cAMP signaling | P32245 | MC4R-expressing cells, MTII-stimulated cAMP, LANCE TR-FRET | inhibition, % at 6.5 µM | hit rate 0.48% among 360,000 | AID 540295;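 active means inhibition above its plate's cutoff, the mean of tested wells on that plate plus 3 SD, cut at about 29% in these data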;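 further: 0% = Melanotan II alone and 100% = Melanotan II plus saturating MCL0020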
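Material: U2OS-MC4R stable cell line | Reagent: Melanotan II challenge after compound preincubation | Doses: One concentration, 6.5 µM nominal | Incubation: 30-min compound preincubation, 1-h Melanotan II challenge, 1-h detection, room temperature | Signal: TR-FRET cAMP assay | Replicates: One well per compound, no replicates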
TbMetRS confirm: Trypanosoma brucei MetRS inhibition confirmed. shares compounds with TbMetRS inhib. T. brucei MetRS enzyme, luminescence (ATP depletion). inhibition, % at 11.9 µM. hit rate 93% among 1,400; in the data active means inhibition above about 7%
Jurkat tox: Jurkat T cell cytotoxicity for MetRS hits; hit rate 12% among 1,400; inhibition, % at 8.3 µM; Jurkat cells viability, ATP luminescence; shares compounds with TbMetRS inhib; AID 624413; in the data active means inhibition above about 15%;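 further: 0% = vehicle and 100% = reference inhibitor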
TbMetRS FP orth: T. brucei MetRS inhibition, orthogonal assay; shares compounds with TbMetRS inhib; purified T. brucei MetRS, fluorescence polarization; inhibition, % at 11.9 µM; hit rate 44% among 1,400; in the data active means inhibition above about 17%;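 further: 0% = vehicle wells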
Starred values were filed as active, the others as inactive. Only some compounds are listed: those with a hit (about 2.4% of all), similar ones and a draw of the others.

How did Cc1cc(F)ccc1C(O)c1ncc(-c2cccc(OCc3ccccc3)c2)[nH]1 (configuration not stated) do in these assays?
TAG inh: 1; aDG glyco act: 0; TbMetRS inhib: 0; MC4R barr agon: 0; MC4R antag cAMP: 12

How did COc1cccc(CNC(=O)CSc2nnc3c(n2)[nH]c2ccc(OC)cc23)c1 do in these assays?
aDG glyco act: 0; NTR1 ag: 0; TbMetRS inhib: 1; MC4R barr agon: 0; MC4R antag cAMP: 6

What do the screens show for `O=C(N[C@H]1CC[C@H](CCNS(=O)(=O)c2ccc(Cl)cc2)O[C@@H]1CO)c1cccc(F)c1`?
aDG glyco act: 0; TbMetRS inhib: -1

What do the screens show for `CSCCC(C(=O)Nc1c(C)cccc1C)n1c(-c2ccc(C(F)(F)F)cc2)nc2ccccc21` (configuration not stated)?
aDG glyco act: 0; TbMetRS inhib: -1

Results for COC(=O)c1cc(-c2ccc(Cl)cc2Cl)n[nH]1 ?
aDG glyco act: 0; NTR1 ag: 0; TbMetRS inhib: 12*; MC4R barr agon: 5; MC4R antag cAMP: 17; TbMetRS confirm: 29*; Jurkat tox: 7; TbMetRS FP orth: 18*

How did COc1cc(C(CCN2CCCC2)c2c(OC)cc(OC)c3c(C)cc(=O)oc23)cc(OC)c1OC (configuration not stated) do in these assays?
TAG inh: 23; aDG glyco act: 0; NTR1 ag: 2; TbMetRS inhib: 0; MC4R barr agon: 1; MC4R antag cAMP: 0

Results for COc1ccc(C(C(=O)Nc2ccc(F)cc2)N2CCN(c3cccc(C(F)(F)F)n3)CC2)cc1 (configuration not stated) ?
aDG glyco act: 0; TbMetRS inhib: -1

What do the screens show for `CCOc1ccc(CN2CCN(Cc3cc4ccccc4[nH]3)CC2CCO)cc1` (configuration not stated)?
aDG glyco act: 0; TbMetRS inhib: 14*; MC4R barr agon: 1; MC4R antag cAMP: 3; TbMetRS confirm: 26*; Jurkat tox: 5; TbMetRS FP orth: 13

How did Cn1c(CSc2nc3ccc(Br)cc3[nH]2)nc2ccccc21 do in these assays?
aDG glyco act: 0; NTR1 ag: 1; TbMetRS inhib: 12*; MC4R barr agon: -1; MC4R antag cAMP: 0; TbMetRS confirm: 18*; Jurkat tox: 8; TbMetRS FP orth: 12

Results for c1ccc(Nc2ncnc3sccc23)cc1 ?
aDG glyco act: 0; NTR1 ag: 1; TbMetRS inhib: -1; MC4R barr agon: 1; MC4R antag cAMP: -1

Results for Cc1ccc(NS(=O)(=O)c2c(C)[nH]c(C)c2C(=O)N2CCCCC2)c(Cl)c1 ?
aDG glyco act: 0; NTR1 ag: 0; TbMetRS inhib: 8.4*; MC4R barr agon: -2; MC4R antag cAMP: 9; TbMetRS confirm: 21*; Jurkat tox: 3; TbMetRS FP orth: 7

What do the screens show for `N#Cc1ccccc1CSc1ccc(-c2nc3ccccc3[nH]2)cn1`?
aDG glyco act: 2; NTR1 ag: 5; TbMetRS inhib: 11*; MC4R barr agon: -1; MC4R antag cAMP: 7; TbMetRS confirm: 24*; Jurkat tox: 12; TbMetRS FP orth: 21*

Results for C=CCNc1ncnc2c1[nH]c1ccccc12 ?
TAG inh: 4; aDG glyco act: 0; NTR1 ag: -1; TbMetRS inhib: 21*; MC4R barr agon: -2; MC4R antag cAMP: 3; TbMetRS confirm: 35*; Jurkat tox: 14; TbMetRS FP orth: 15

Results for COc1cccc(CNc2ncnc3cc(Cl)ccc23)c1 ?
TAG inh: -25; aDG glyco act: 5; TbMetRS inhib: 12*; MC4R barr agon: 1; MC4R antag cAMP: 3; TbMetRS confirm: 20*; Jurkat tox: 14; TbMetRS FP orth: 5

What do the screens show for `CC1CCCN(CCCOc2ccc(Br)cc2Cl)C1` (configuration not stated)?
TAG inh: 17; aDG glyco act: 0; NTR1 ag: 0; TbMetRS inhib: 17*; MC4R barr agon: 3; MC4R antag cAMP: 4; TbMetRS confirm: 30*; Jurkat tox: 23*; TbMetRS FP orth: 11

Results for C=CCNC(=S)N/N=C(\C)c1cccc(OC)c1 ?
aDG glyco act: 3; NTR1 ag: -1; TbMetRS inhib: -1; MC4R barr agon: 1; MC4R antag cAMP: 1

What do the screens show for `Cc1ccc(N(C(=O)CCC(=O)Nc2cc(C)on2)C(C(=O)NC2CCCC2)c2cccs2)cc1` (configuration not stated)?
TAG inh: 9; aDG glyco act: 0; NTR1 ag: 0; TbMetRS inhib: 0; MC4R barr agon: 0; MC4R antag cAMP: 16

How did CCS(=O)(=O)Nc1ccc(-c2nnc(SCC(=O)OC)o2)cc1 do in these assays?
TAG inh: -5; aDG glyco act: 0; NTR1 ag: 1; TbMetRS inhib: -1; MC4R barr agon: 0; MC4R antag cAMP: 19

Results for O=C1CSC(c2ccncc2)N1Cc1ccccc1 (configuration not stated) ?
TAG inh: 1; aDG glyco act: 0; NTR1 ag: 4; TbMetRS inhib: 0; MC4R barr agon: -1; MC4R antag cAMP: -2

Results for CC1(C(=O)NCCC#N)CCN1C(=O)Cc1ccc(-c2ccccc2)cc1 (configuration not stated) ?
TAG inh: -5; aDG glyco act: 0; TbMetRS inhib: 0; MC4R barr agon: 1; MC4R antag cAMP: -2

How did O=C(Nc1ccccc1)c1ccc(=O)n(Cc2cccc(Cl)c2)c1 do in these assays?
TAG inh: 2; aDG glyco act: 1; NTR1 ag: 2; TbMetRS inhib: 43*; MC4R barr agon: 3; MC4R antag cAMP: 14; TbMetRS confirm: 58*; Jurkat tox: 6; TbMetRS FP orth: 28*

What do the screens show for `COc1ccccc1N1CCN(C(=O)C(=O)c2c[nH]c3ccccc23)CC1`?
aDG glyco act: 0; NTR1 ag: 0; TbMetRS inhib: 9.3*; MC4R barr agon: -3; MC4R antag cAMP: -1; TbMetRS confirm: 27*; Jurkat tox: -2; TbMetRS FP orth: 4

Source: PubChem BioAssay
